EC50 and Activity data for one molecule are collected here from ChEMBL document CHEMBL4393735, “Molecular modelling, synthesis, and biological evaluations of a 3,5-disubstituted isoxazole fatty acid analogue as a PPARα-selective agonist” (Bioorg Med Chem, 2019).

Activity calls are given as the source filed them.

What all share (format): cell-based
Assay [1] addresses T1, Peroxisome proliferator-activated receptor alpha (Homo sapiens, UniProt Q07869).
T1 sequence (Q07869 whole entry): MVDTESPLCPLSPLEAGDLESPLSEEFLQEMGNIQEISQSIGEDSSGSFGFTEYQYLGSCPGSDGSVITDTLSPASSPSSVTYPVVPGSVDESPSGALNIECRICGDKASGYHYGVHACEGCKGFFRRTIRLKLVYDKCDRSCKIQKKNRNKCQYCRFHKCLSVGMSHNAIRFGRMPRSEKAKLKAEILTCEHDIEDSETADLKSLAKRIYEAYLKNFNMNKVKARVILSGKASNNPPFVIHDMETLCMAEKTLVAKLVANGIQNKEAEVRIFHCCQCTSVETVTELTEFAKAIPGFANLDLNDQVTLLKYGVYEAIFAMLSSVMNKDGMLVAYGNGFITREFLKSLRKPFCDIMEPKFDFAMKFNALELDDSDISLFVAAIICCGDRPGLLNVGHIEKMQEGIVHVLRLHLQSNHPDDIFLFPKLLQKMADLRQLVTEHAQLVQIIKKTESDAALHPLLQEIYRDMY
Kind of assay: Agonist activity at full length human FLAG-tagged GAL4-DBD fused PPARalpha LBD (168 to 468 residues) expressed in COS1 cells measured after 18 hrs by dual luciferase reporter gene assay. A digest of the protocol:
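Dose-response in COS-1 cells transfected with GAL4-DBD–human PPARα or PPARγ LBD, a 5×UAS-SV40 firefly reporter and pRL-CMV. Cells were treated with increasing concentrations in 0.1% DMSO (final) 6 h post-transfection, then for 18 h. Firefly/Renilla ratio, normalized to GAL4-only activity. EC50 was taken from a sigmoidal dose-response fit. At least three independent transfections in quadruplicate.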

In assay [2] the target is T2, Peroxisome proliferator-activated receptor delta (Homo sapiens) (UniProt Q03181).
T2 sequence (whole entry): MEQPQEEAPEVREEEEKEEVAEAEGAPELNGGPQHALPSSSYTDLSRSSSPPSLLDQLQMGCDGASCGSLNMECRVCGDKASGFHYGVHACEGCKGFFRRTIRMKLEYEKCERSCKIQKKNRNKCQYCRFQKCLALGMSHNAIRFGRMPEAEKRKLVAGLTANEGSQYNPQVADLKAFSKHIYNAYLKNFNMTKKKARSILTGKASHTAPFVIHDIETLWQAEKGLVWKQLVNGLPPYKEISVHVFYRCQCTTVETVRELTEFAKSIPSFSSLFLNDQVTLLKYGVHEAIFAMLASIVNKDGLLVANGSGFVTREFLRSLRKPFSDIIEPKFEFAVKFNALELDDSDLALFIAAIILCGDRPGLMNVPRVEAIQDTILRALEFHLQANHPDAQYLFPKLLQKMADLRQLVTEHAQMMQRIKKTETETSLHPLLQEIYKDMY
Kind of assay: Agonist activity at full length human GAL4-DBD fused PPARdelta LBD expressed in COS1 cells at 25 to 50 uM measured after 18 hrs by dual luciferase reporter gene assay. A digest of the protocol:
(§1)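 COS-1 cells were transfected using Lipofectamine 2000 with GAL4-DBD–human NR-LBD plasmid, a 5×UAS-SV40 firefly luciferase reporter and pRL-CMV. After 6 h, cells were treated with 0, 25 or 50 μM in 0.1% DMSO (final) for 18 h. Firefly signal was normalized to Renilla, then to DMSO control and GAL4-only. Three biological replicates in quadruplicate, mean ± SEM, two-way ANOVA with Bonferroni.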

The target in assay [3] is T3, Peroxisome proliferator-activated receptor alpha (Homo sapiens) (UniProt Q07869).
T3 sequence (whole entry): T1 sequence (Q07869 whole entry)
Kind of assay: Agonist activity at PPARalpha in human Huh7 cells assessed as PPARA mRNA expression at 50 uM measured after 18 hrs by qRT-PCR analysis. A digest of the protocol:
(§2)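 Treatment for 18 h at 50 μM (or 1 μM for the 1 μM agents), DMSO vehicle. Harvested for qPCR. mRNA normalized to TBP by the comparative threshold method, expressed relative to DMSO control. Two biological replicates run in duplicate, mean ± SEM. Primary hepatocytes came from male C57BL/6N mice aged 7–8 weeks, isolated by portal-vein perfusion and digestion, seeded on collagen I and used on day 2. HuH-7 cells were kept in DMEM with 10% FBS and ITS.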

The target in assay [4] is T3, Peroxisome proliferator-activated receptor alpha (Homo sapiens). Kind of assay: Agonist activity at PPARalpha in human Huh7 cells assessed as SREBF1 mRNA expression at 50 uM measured after 18 hrs by qRT-PCR analysis. A digest of the protocol:
as §2

For assay [5], the target named is T4, Peroxisome proliferator-activated receptor alpha (Mus musculus) (UniProt P23204).
T4 sequence (whole entry): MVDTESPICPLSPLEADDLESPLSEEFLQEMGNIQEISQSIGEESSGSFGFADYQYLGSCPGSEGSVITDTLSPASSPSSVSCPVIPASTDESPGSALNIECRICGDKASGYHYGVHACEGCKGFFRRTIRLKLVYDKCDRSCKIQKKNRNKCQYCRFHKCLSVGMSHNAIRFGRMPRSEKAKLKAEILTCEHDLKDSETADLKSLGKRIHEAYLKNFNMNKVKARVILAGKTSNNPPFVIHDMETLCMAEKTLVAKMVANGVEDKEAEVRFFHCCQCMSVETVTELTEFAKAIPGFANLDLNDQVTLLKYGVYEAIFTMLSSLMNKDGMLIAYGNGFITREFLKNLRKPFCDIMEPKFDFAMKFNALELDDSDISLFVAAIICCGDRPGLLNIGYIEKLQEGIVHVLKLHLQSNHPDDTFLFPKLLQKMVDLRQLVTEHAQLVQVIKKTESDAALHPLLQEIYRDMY
Kind of assay: Agonist activity at PPARalpha in C57BL/6N mouse primary hepatocytes assessed as SREBF1 mRNA expression at 50 uM measured after 18 hrs by qRT-PCR analysis. A digest of the protocol:
as §2

The target in assay [6] is T5, Oxysterols receptor LXR-alpha (Homo sapiens) (UniProt Q13133).
T5 sequence (whole entry): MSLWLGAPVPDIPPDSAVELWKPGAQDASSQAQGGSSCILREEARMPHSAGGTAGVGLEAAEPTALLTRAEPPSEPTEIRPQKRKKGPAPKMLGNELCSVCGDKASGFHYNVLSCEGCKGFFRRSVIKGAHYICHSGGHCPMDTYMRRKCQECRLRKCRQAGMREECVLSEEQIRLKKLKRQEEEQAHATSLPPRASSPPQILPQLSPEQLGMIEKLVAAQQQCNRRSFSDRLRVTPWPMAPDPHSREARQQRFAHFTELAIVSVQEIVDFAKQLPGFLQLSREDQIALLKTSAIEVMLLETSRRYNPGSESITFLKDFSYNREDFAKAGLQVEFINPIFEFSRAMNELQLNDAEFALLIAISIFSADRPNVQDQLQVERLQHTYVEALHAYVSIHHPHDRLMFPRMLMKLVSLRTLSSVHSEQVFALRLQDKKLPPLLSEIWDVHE
Kind of assay: Agonist activity at full length human GAL4-DBD fused LXRalpha LBD (164 to 447 residues) expressed in COS1 cells at 25 to 50 uM measured after 18 hrs by dual luciferase reporter gene assay. A digest of the protocol: as §1

In turn, `CCCCCCCc1cc(CCCCCC(=O)O)no1` yielded an EC50 in assay [1] of 47 µM. For the same molecule, the result in assay [2], in assay [3], in assay [4] and in assay [6] was inactive. For the same molecule, in assay [5], the outcome was Active.
